Laboratory results taken from ChEMBL document CHEMBL1140344, “New 2-arylpyrazolo[4,3-c]quinoline derivatives as potent and selective human A3 adenosine receptor antagonists” (J Med Chem, 2005).

Legend:
Adenosine receptor A1 = biological target: T1, Adenosine receptor A1 (Homo sapiens, UniProt P30542); assay: Inhibition of [3H]DPCPX binding to human adenosine A1 receptor expressed in CHO cells; (n=3 - 6); type: cell-based
T1 sequence (P30542 whole entry): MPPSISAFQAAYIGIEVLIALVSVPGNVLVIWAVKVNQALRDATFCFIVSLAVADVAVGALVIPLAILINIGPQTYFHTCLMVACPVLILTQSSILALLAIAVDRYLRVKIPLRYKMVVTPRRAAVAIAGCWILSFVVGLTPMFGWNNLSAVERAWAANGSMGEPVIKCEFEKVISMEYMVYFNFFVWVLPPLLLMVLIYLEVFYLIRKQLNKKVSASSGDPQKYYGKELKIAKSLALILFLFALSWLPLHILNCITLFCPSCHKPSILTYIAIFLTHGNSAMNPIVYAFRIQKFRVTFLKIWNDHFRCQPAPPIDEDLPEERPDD
How it was run: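 Membranes from human A1-transfected CHO cells, pretreated with adenosine deaminase 3 IU/ml for 30 min at 37 °C. 50 µg protein incubated 120 min at 25 °C in 50 mM Tris HCl pH 7.4 with 1 nM [³H]DPCPX and 6–8 concentrations of test ligand. Nonspecific binding defined with 10 µM CHA. Separated by GF/B filtration, counted by scintillation. Ki via Cheng–Prusoff.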

Adenosine receptor A2a [1] = biological target: T2, Adenosine receptor A2a (Homo sapiens, UniProt P29274); assay: Percent inhibition of [3H]ZM-241385 binding to human adenosine 2Aa receptor expressed in CHO cells; (n=3 - 6); type: cell-based; design: concentration or dose not given beside the values; details: concentration not given here
Adenosine receptor A2b = biological target: T3, Adenosine receptor A2b (Homo sapiens, UniProt P29275); assay: Inhibition of 100 nM-NECA stimulation of cAMP levels in human adenosine A2b receptor expressing CHO cells; type: cell-based
T3 sequence (P29275 whole entry): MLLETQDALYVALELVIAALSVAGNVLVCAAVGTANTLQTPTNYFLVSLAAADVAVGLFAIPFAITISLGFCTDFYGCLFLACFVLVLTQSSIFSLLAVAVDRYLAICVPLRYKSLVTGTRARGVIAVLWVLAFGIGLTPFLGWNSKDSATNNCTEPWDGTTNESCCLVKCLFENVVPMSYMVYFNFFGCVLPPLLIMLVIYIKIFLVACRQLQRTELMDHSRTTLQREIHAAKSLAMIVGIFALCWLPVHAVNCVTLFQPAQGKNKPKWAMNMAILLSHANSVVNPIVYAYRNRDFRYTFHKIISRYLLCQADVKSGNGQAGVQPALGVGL
How it was run: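 CHO cells stably transfected with human A2B receptor, grown in DMEM/F12 with 10% FCS and G418, 37 °C. Cells trypsinised and suspended at 1 × 10⁶ cells/assay in pH 7.4 buffer with 2 IU/ml adenosine deaminase and Ro 20-1724. Preincubated 10 min at 37 °C, then challenged with 100 nM NECA. Stopped with cold 6% TCA. cAMP measured by competitive binding to [³H]cAMP with adrenal binding protein. IC50 from sigmoid nonlinear regression.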

Adenosine receptor A2a [2] = biological target: T2, Adenosine receptor A2a; assay: Inhibition of [3H]ZM-241385 binding to human adenosine A2a receptor expressed in CHO cells; (n=3 - 6); type: cell-based
How it was run: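 Membranes from human A2A-transfected CHO cells, pretreated with adenosine deaminase. 50 µg protein incubated 60 min at 4 °C in 50 mM Tris HCl, 10 mM MgCl₂, pH 7.4 with [³H]ZM241385 and 6–8 concentrations of test ligand. Nonspecific binding defined with 1 µM ZM241385. Separated by filtration, counted by scintillation. Ki via Cheng–Prusoff.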

Adenosine receptor A3 [3] = biological target: T4, Adenosine receptor A3 (Homo sapiens, UniProt P0DMS8); assay: Inhibition of [3H]MRE3008-F20 binding to human adenosine A3 receptor expressed in CHO cells; (n=3 - 6); type: cell-based
T4 sequence (P0DMS8 whole entry): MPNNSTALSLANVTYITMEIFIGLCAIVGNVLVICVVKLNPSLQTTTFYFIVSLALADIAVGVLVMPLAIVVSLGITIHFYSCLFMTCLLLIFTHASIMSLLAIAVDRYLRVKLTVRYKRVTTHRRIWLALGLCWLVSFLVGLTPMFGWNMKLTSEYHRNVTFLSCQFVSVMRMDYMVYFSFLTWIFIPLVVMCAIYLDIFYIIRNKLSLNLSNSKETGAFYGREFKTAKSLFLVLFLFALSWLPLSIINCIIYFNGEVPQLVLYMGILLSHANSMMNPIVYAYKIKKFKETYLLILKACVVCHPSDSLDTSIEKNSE

[4] = biological target: T5, Adenosine receptor A1 (Homo sapiens) (UniProt P30542); assay: Percent inhibition [3H]DPCPX binding to human adenosine A1 receptor expressed in CHO cells; (n=3 - 6); type: cell-based; design: concentration or dose not given beside the values; details: concentration not given here
T5 sequence (whole entry): T1 sequence (P30542 whole entry)

[5] = biological target: T6, Adenosine receptor A2b (Homo sapiens) (UniProt P29275); assay: Percent inhibition of human adenosine A2b receptor expressed in CHO cells; type: cell-based; design: concentration or dose not given beside the values; details: concentration not given here
T6 sequence (whole entry): T3 sequence (P29275 whole entry)

Adenosine receptor A3 [6] = biological target: T4, Adenosine receptor A3; assay: Inhibition of cAMP accumulation in human adenosine A3 receptor assay as inhibition of Cl-IB-MECA; type: functional
[7] = biological target: T5, Adenosine receptor A1 (Homo sapiens); assay: Percentage inhibition of [3H]DPCPX binding to human adenosine A1 receptor expressed in CHO cells; (n=3 - 6); type: cell-based; details: concentration not given here

T2 sequence (P29274 whole entry): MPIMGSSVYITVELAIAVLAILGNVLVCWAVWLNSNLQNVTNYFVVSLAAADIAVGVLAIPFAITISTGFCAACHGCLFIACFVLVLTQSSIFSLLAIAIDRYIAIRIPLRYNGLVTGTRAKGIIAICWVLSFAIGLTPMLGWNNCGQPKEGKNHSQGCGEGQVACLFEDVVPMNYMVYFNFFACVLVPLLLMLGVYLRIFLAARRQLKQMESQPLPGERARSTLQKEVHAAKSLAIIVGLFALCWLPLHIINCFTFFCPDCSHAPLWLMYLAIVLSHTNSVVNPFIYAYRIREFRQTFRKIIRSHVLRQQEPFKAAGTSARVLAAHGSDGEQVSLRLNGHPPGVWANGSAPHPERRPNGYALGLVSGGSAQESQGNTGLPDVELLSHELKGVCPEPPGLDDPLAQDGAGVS

| Compound | Ki (Adenosine receptor A1) [nM] | inhibition (Adenosine receptor A2a [1]) [%] | IC50 (Adenosine receptor A2b) [nM] | Ki (Adenosine receptor A2a [2]) [nM] | Ki (Adenosine receptor A3 [3]) [nM] | inhibition [4] [%] | inhibition [5] [%] | Ki (Adenosine receptor A3 [6]) [nM] | inhibition [7] [%] |
| --- | --- | --- | --- | --- | --- | --- | --- | --- | --- |
| COc1nc2ccccc2c2nn(-c3ccccc3)cc12 | > 1000 | 5 | > 1000 | > 1000 | 166 | 16 | 10 | – | – |
| Oc1nc2ccccc2c2nn(-c3ccc(F)cc3)cc12 | > 1000 | 10 | > 1000 | > 1000 | 27 | 10 | 10 | – | – |
| CCc1ccc(-n2cc3c(=O)[nH]c4ccccc4c3n2)cc1 | > 1000 | – | > 1000 | > 1000 | 157 | – | – | – | – |
| Oc1nc2ccccc2c2nn(-c3ccccc3Cl)cc12 | > 1000 | 1 | > 1000 | > 1000 | 44 | 3 | 8 | – | – |
| COc1ccc(-n2cc3c(O)nc4ccccc4c3n2)cc1 | > 1000 | 1 | > 1000 | > 1000 | 16 | 1 | 2 | 42 | – |
| Sc1nc2ccccc2c2nn(-c3ccccc3)cc12 | > 1000 | 8 | > 1000 | > 1000 | 220 | 14 | 11 | – | – |
| Oc1nc2ccccc2c2nn(-c3ccccc3)cc12 | > 1000 | 2 | > 1000 | > 1000 | 27 | – | 1 | 55 | 5 |
| CCc1ccc(-n2cc3c(O)nc4ccccc4c3n2)cc1 | – | 1 | – | – | – | 12 | 13 | – | – |
| Cc1ccc(-n2cc3c(O)nc4ccccc4c3n2)cc1 | – | 1 | – | – | – | 3 | 2 | – | – |
| Oc1nc2ccccc2c2nn(-c3ccc(Cl)cc3)cc12 | > 1000 | 1 | > 1000 | > 1000 | 19 | 4 | 1 | – | – |
| c1ccc(CNc2nc3ccccc3c3nn(-c4ccccc4)cc23)cc1 | > 1000 | 2 | > 1000 | > 1000 | 125 | 4 | 1 | – | – |
| c1ccc(-n2cc3cnc4ccccc4c3n2)cc1 | > 1000 | 3 | > 1000 | > 1000 | 212 | 5 | 1 | – | – |
| Cc1ccc(-n2cc3c(=O)[nH]c4ccccc4c3n2)cc1 | > 1000 | – | > 1000 | > 1000 | – | – | – | – | – |
